This note sets out measurements from ChEMBL document CHEMBL3865820, “Bioactive Dibenzo-α-pyrone Derivatives from the Endophytic Fungus Rhizopycnis vagum Nitaf22” (J Nat Prod, 2016).

≈ marks a conversion by molar mass, not a printed value.

The subject of assay [1] is Bacillus subtilis. As to the kind of experiment: Antibacterial activity against Bacillus subtilis ATCC 11562 by broth dilution colorimetric assay. The format is functional. In a few lines: (§1)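 Modified broth dilution colorimetric assay in 96-well plates, run against a plant- and human-pathogen panel. Both MIC and median inhibitory concentration (IC50) were determined. Streptomycin sulfate served as the positive control.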

Assay [2] can be described thus: Antibacterial activity against Ralstonia solanacearum ATCC 11696 by broth dilution colorimetric assay. Type of assay: functional, Ralstonia solanacearum K60-1. Summed up:
(§2)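 Modified broth dilution colorimetric assay in 96-well plates, reporting both minimum inhibitory concentration (MIC) and median inhibitory concentration (IC50). Streptomycin sulfate served as positive control.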
For orientation: Broth dilution looks for growth in wells or tubes with falling amounts of substance.

In assay [3] the test system is Staphylococcus haemolyticus. Briefly: Antibacterial activity against Staphylococcus haemolyticus ATCC 29970 by broth dilution colorimetric assay. Type of assay: functional. Summed up: as §1
Assay [4] concerns Xanthomonas euvesicatoria. Briefly: Antibacterial activity against Xanthomonas vesicatoria ATCC 11633 by broth dilution colorimetric assay. Type of assay: functional. Summed up:
as §1

For assay [5], the system named is Agrobacterium tumefaciens. As to the kind of experiment: Antibacterial activity against Agrobacterium tumefaciens ATCC 11158 by broth dilution colorimetric assay. The format is functional. Summed up: as §1
The test system of assay [6] is Pseudomonas amygdali pv. lachrymans. Briefly: Antibacterial activity against Pseudomonas lachrymans ATCC 11921 by broth dilution colorimetric assay. Type of assay: functional. Summed up:
as §1

Assay [7] in a line: Cytotoxicity against human A2780 cells by MTT assay. The format is functional, cell-based. In a few lines:
(§3)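 Microculture tetrazolium (MTT) assay on a panel of human carcinoma cell lines: colon HCT-116, hepatocellular HepG2, gastric BGC-823, NSCLC NCI-H1650, ovarian A2780, melanoma A375, lung adenocarcinoma A549, breast MCF-7 and pancreatic Capan2. IC50 values are reported in μM.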

The test system of another assay is Pyricularia oryzae. Briefly: Antifungal activity against Magnaporthe oryzae assessed as inhibition of spore germination after 8 hrs by microscopic analysis. Type of assay: functional. Summed up: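 Spores taken from 7-day-old M. oryzae cultures (2 × 10^6 spores per mL). Compound in 10% aqueous ethanol was mixed 1:1 with the spore suspension on a concave slide and kept in a dark moist chamber at 25 °C for 8 h. Germination was counted by microscope. Inhibition % = [(Gc − Gt)/Gc] × 100 against 10% ethanol control, with triplicates. IC50 was obtained by linear regression; carbendazim served as positive control.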

A short description of assay [8]: Cytotoxicity against human BGC823 cells by MTT assay. The format is functional, cell-based. Particulars: BGC-823. Summed up:
as §3
In general terms: Tetrazolium dyes change colour on reduction, which living cells bring about.

Assay [9] can be described thus: Cytotoxicity against human HepG2 cells by MTT assay. The format is functional, cell-based. In a few lines: as §3
Assay [10] in a line: Cytotoxicity against human HCT116 cells by MTT assay. The format is functional, cell-based. The following applies: HCT-116. In a few lines:
as §3

Assay [11] can be described thus: Cytotoxicity against human NCI-H1650 cells by MTT assay. Type of assay: functional, cell-based. In a few lines:
as §3

Assay [12] deals with Xanthomonas euvesicatoria. Briefly: Antibacterial activity against Xanthomonas vesicatoria ATCC 11633 after 24 hrs by MTT based broth dilution colorimetric assay. Particulars: ATCC 11633, 24 h. The format is functional. Summed up:
as §2

Assay [13] has as its system Agrobacterium tumefaciens. Briefly: Antibacterial activity against Agrobacterium tumefaciens ATCC 11158 after 24 hrs by MTT based broth dilution colorimetric assay. Particulars: ATCC 11158, 24 h. The format is functional.
A short description of assay [14]: Cytotoxicity against human MCF7 cells by MTT assay. The format is functional, cell-based. Summed up: as §3
Assay [15] is described as follows: Cytotoxicity against human Capan2 cells by MTT assay. Type of assay: functional, cell-based. The following applies: Capan-2. In a few lines: as §3
Assay [16] in a line: Cytotoxicity against human A375 cells by MTT assay. Type of assay: functional, cell-based. Particulars: A-375. In a few lines: as §3
Assay [17] in a line: Cytotoxicity against human A549 cells by MTT assay. Type of assay: functional, cell-based. Summed up:
as §3

In assay [18] the test system is Pseudomonas amygdali pv. lachrymans. Briefly: Antibacterial activity against Pseudomonas lachrymans ATCC 11921 after 24 hrs by MTT based broth dilution colorimetric assay. The following applies: ATCC 11921, 24 h. Type of assay: functional. Summed up:
as §2

Assay [19] deals with Bacillus subtilis. As to the kind of experiment: Antibacterial activity against Bacillus subtilis ATCC 11562 after 24 hrs by MTT based broth dilution colorimetric assay. The format is functional. Particulars: ATCC 11562, 24 h.

The MIC is the lowest concentration that inhibits growth of the organism. A lower MIC goes with inhibition by little substance. Turning to `COC1=C(N)[C@](C)(O)c2c(oc(=O)c3c(O)cc(OC)cc23)C1=O`, the MIC (with Bacillus subtilis [1]; in [2]; in assay [3]; in assay [4]; in assay [5]; in assay [6]) was more than 200 µg/mL in each case.
The term IC50 denotes the concentration at which inhibition is half-maximal. `COc1cc(O)c2c(=O)oc3c(O)c(OC)cc(C)c3c2c1`: the 50% inhibitory concentration (IC50) is more than 10000 nM in [7]; more than 200 µg/mL in the assay on Pyricularia oryzae; more than 10000 nM in assay [8]; more than 10000 nM in assay [9]; more than 10000 nM in assay [10]; more than 10000 nM in [11]. In addition, the MIC (in the assay with Bacillus subtilis [1]; in assay [2]; in assay [3]; in assay [4]; in assay [5]; in assay [6]) was more than 200 µg/mL in each case.
For `COc1cc(O)c2c(=O)oc3cc(O)cc(C)c3c2c1`, the IC50 is 16.7 to 34.3 µg/mL (≈ 61.3 to 126 µM) in [12]; 16.7 to 34.3 µg/mL (≈ 61.3 to 126 µM) in assay [13]; more than 50000 nM in assay [14]; more than 50000 nM in [15]; more than 50000 nM in assay [16]; 70400 nM in assay [17]. For the same compound, the IC50 in [10] was more than 50000 nM; in assay [18], 16.7 to 34.3 µg/mL (≈ 61.3 to 126 µM); in the assay with Bacillus subtilis [19], 16.7 to 34.3 µg/mL (≈ 61.3 to 126 µM).
On to `Cc1cc(O)cc2oc(=O)c3c(O)cc(O)cc3c12` [ALTERNARIOL], for which the IC50 was more than 10000 nM in assay [7]; 7 µg/mL (≈ 27.1 µM) in the assay with Bacillus subtilis [1]; more than 200 µg/mL in the assay with Pyricularia oryzae; 5.5 µg/mL (≈ 21.3 µM) in assay [2]; 7.9 µg/mL (≈ 30.6 µM) in assay [3]; more than 10000 nM in assay [8]. Moreover, the IC50 in assay [9] was more than 10000 nM; in assay [4], 4.9 µg/mL (≈ 19 µM); in assay [10], more than 10000 nM; in assay [5], 11.4 µg/mL (≈ 44.1 µM); in assay [6], 3.5 µg/mL (≈ 13.6 µM); in assay [11], more than 10000 nM. Also, the MIC in the assay with Bacillus subtilis [1] amounted to 50 µg/mL (≈ 194 µM); in assay [2], 25 µg/mL (≈ 96.8 µM); in assay [3], 50 µg/mL (≈ 194 µM); in [4], 25 µg/mL (≈ 96.8 µM); in [5], 50 µg/mL (≈ 194 µM); in [6] it was 25 µg/mL (≈ 96.8 µM).
As to `COC(=O)Nc1nc2ccccc2[nH]1` [CARBENDAZIM], the IC50 in the assay on Pyricularia oryzae came out at 6.9 µg/mL (≈ 36.1 µM).
In the case of `CC(=O)O[C@H]1C(=O)[C@@]2(C)[C@H]([C@H](OC(=O)c3ccccc3)[C@]3(O)C[C@H](OC(=O)[C@H](O)[C@@H](NC(=O)c4ccccc4)c4ccccc4)C(C)=C1C3(C)C)[C@]1(OC(C)=O)CO[C@@H]1C[C@@H]2O` [PACLITAXEL], the concentration for half-maximal inhibition (IC50) in assay [7] came to 38 nM; in assay [14], 0.6 nM; in [15], 17 nM; in assay [8], 3.3 nM; in [9] it was 12 nM; in assay [16], 22 nM. In addition, the results for the concentration for half-maximal inhibition (IC50) in assay [17], in assay [10] and in [11] were 23 nM, 0.9 to 4 nM and 68 nM, respectively.
Consider `CN[C@@H]1[C@H](O[C@H]2[C@H](O[C@H]3[C@H](O)[C@@H](O)[C@H](N=C(N)N)[C@@H](O)[C@@H]3N=C(N)N)O[C@@H](C)[C@]2(O)C=O)O[C@@H](CO)[C@H](O)[C@H]1O.CN[C@@H]1[C@H](O[C@H]2[C@H](O[C@H]3[C@H](O)[C@@H](O)[C@H](N=C(N)N)[C@@H](O)[C@@H]3N=C(N)N)O[C@@H](C)[C@]2(O)C=O)O[C@@H](CO)[C@H](O)[C@H]1O.O=S(=O)(O)O.O=S(=O)(O)O.O=S(=O)(O)O` [STREPTOMYCIN SULFATE], for which the IC50 in the assay with Bacillus subtilis [1] was 1.4 µg/mL; in assay [2], 1.2 µg/mL; in assay [3], 1.4 µg/mL; in assay [4], 2.6 µg/mL; in [5], 1.4 µg/mL; in [6], 2.3 µg/mL. The MIC in the assay with Bacillus subtilis [1] was 5 µg/mL; in assay [2] it was 5 µg/mL; in [3], 5 µg/mL; in [4] it was 10 µg/mL; in assay [5] it was 5 µg/mL; in assay [6], 7.5 µg/mL.
